Legend:
[1] = Half life in cynomolgus monkey at 3 mg/kg, iv administered as single dose by LC-MS/MS method; assay type: ADME, organism-based, Macaca fascicularis; set-up: dose 3 mg/kg, route intravenous; details: in vivo
Outline: (§1)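 Male F344 rats (146–185 g) and male cynomolgus monkeys (3.48–4.29 kg), n = 4 each, fasted overnight, received single iv or oral doses of 0.3, 1.0, 3.0 or 10.0 mg/kg. Monkeys had 2-week washouts between doses. Plasma was sampled to 48 h and assayed by LC-MS/MS with deuterated internal standard. Noncompartmental analysis: tmax observed; t1/2 by regression on ≥3 terminal log points; Vss = dose·AUMC/(AUC0–inf)²; Foral = oral/iv AUC0–inf at the same dose.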

[2] = Cmax in cynomolgus monkey at 1 mg/kg, po administered as single dose by LC-MS/MS method; assay type: ADME, organism-based, Macaca fascicularis; set-up: dose 1 mg/kg, route oral; details: in vivo
Outline: (§2)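 Fasted male F344 rats (146–185 g) and cynomolgus monkeys (3.48–4.29 kg), n = 4 each, received a single oral dose; monkeys had 2-week washouts. Plasma sampled up to 48 h, stored at […], assayed by LC-MS/MS with a deuterated internal standard. Cmax taken from observed data by noncompartmental analysis; mean ± S.D. (n = 3 or 4).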

[3] = Cmax in F344 rat at 0.3 mg/kg, po administered as single dose by LC-MS/MS method; assay type: ADME, organism-based; set-up: dose 0.3 mg/kg, route oral; details: in vivo; outline: as §2
Alpha amylase = target: T1, Alpha amylase (Homo sapiens, UniProt P0DUB6); assay: Inhibition of pancreatic alpha amylase (unknown origin)
T1 sequence (P0DUB6 whole entry): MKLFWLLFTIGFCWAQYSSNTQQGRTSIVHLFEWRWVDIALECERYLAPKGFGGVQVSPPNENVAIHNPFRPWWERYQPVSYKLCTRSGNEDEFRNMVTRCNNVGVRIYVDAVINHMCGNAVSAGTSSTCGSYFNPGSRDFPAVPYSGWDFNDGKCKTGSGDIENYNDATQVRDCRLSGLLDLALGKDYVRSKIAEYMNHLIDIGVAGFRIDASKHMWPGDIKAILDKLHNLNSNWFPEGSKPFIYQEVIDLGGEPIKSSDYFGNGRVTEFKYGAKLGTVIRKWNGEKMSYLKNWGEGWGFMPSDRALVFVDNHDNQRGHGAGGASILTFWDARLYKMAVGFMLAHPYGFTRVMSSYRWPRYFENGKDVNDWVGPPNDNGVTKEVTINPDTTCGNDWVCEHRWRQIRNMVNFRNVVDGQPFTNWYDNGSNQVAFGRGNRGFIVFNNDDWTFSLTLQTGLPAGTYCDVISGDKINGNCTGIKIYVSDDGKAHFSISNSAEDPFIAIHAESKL

[4] = AUC (0 to infinity) in cynomolgus monkey at 0.3 mg/kg, iv administered as single dose by LC-MS/MS method; assay type: ADME, organism-based, Macaca fascicularis; set-up: time infinity, dose 0.3 mg/kg, route intravenous; details: plasma
Outline: (§3)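 Fasted male F344 rats (146–185 g) or male cynomolgus monkeys (3.48–4.29 kg), n = 4 per dose, given single iv or oral dose of 0.3, 1.0, 3.0 or 10.0 mg/kg; monkeys dosed with 2-week washouts. Blood sampled to 48 h; plasma stored frozen. LC-MS/MS with deuterated internal standard. Noncompartmental analysis: AUClast by trapezoidal rule; AUC0–inf = AUClast + Ctz/terminal rate constant; mean ± S.D.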

[5] = Clearance in F344 rat at 1 mg/kg, iv administered as single dose by LC-MS/MS method; assay type: ADME, organism-based; set-up: dose 1 mg/kg, route intravenous; details: in vivo
Outline: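 Fasted male F344 rats (146–185 g) and male cynomolgus monkeys (3.48–4.29 kg), n = 4 each, received a single iv dose; monkeys had 2-week washouts between doses. Blood was sampled up to 48 h and plasma stored at […]. Plasma parent was quantified by LC-MS/MS with a deuterated internal standard. CL = dose/AUC0–inf by noncompartmental analysis; mean ± S.D.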

[6] = Volume of distribution at steady state in F344 rat at 1 mg/kg, iv administered as single dose by LC-MS/MS method; assay type: ADME, organism-based; set-up: dose 1 mg/kg, route intravenous; details: in vivo, read-out: Vdss; outline: as §1
[7] = Volume of distribution at steady state in cynomolgus monkey at 1 mg/kg, iv administered as single dose by LC-MS/MS method; assay type: ADME, organism-based, Macaca fascicularis; set-up: dose 1 mg/kg, route intravenous; details: in vivo, read-out: Vdss; outline: as §1
[8] = Volume of distribution at steady state in cynomolgus monkey at 3 mg/kg, iv administered as single dose by LC-MS/MS method; assay type: ADME, organism-based, Macaca fascicularis; set-up: dose 3 mg/kg, route intravenous; details: in vivo, read-out: Vdss; outline: as §1
[9] = AUC (0 to infinity) in F344 rat at 10 mg/kg, po administered as single dose by LC-MS/MS method; assay type: ADME, organism-based; set-up: time infinity, dose 10 mg/kg, route oral; details: plasma; outline: as §3
[10] = AUClast in cynomolgus monkey at 1 mg/kg, po administered as single dose by LC-MS/MS method; assay type: ADME, organism-based, Macaca fascicularis; set-up: time 0 - last, dose 1 mg/kg, route oral; details: plasma; outline: as §3
[11] = Half life in F344 rat at 3 mg/kg, po administered as single dose by LC-MS/MS method; assay type: ADME, organism-based; set-up: dose 3 mg/kg, route oral; details: in vivo; outline: as §1
Rattus norvegicus = assay: Total drug excretion in F344 rat at 1 mg/kg, iv administered as single dose after 0 to 48 hrs by scintillation counting method; assay type: ADME, organism-based; set-up: dose 1 mg/kg, route intravenous; details: in vivo
Outline: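 Fasted F344 rats (n = 4) received [14C]-labelled drug at 1 mg/kg (41.9 µCi/kg), iv via tail vein or oral. They were housed in metabolic cages. Urine and feces were collected to 168 h, and expired CO2 was trapped in 2-aminoethanol/2-methoxyethanol to 48 h. Radioactivity was counted by liquid scintillation, feces after homogenization. Results are % of dose.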

[12] = Drug excretion in bile duct cannulated F344 rat bile at 1 mg/kg, iv administered as single dose after 0 to 48 hrs by scintillation counting method; assay type: ADME, organism-based; set-up: dose 1 mg/kg, route intravenous; details: in vivo
Outline: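 Common bile duct was cannulated under diethyl ether in fasted F344 rats. After recovery, [14C]-labelled drug (1 mg/kg, 41.9 µCi/kg) was given iv via tail vein or by oral gavage (n = 4). Rats were held in Bollman cages and bile was collected at 4°C over 0–48 h intervals. Bile was counted by liquid scintillation; % of dose.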

[13] = Drug excretion in cynomolgus monkey urine at 3 mg/kg, iv administered as single dose after 0 to 48 hrs by scintillation counting method; assay type: ADME, organism-based, Macaca fascicularis; set-up: dose 3 mg/kg, route intravenous; details: in vivo
[14] = Drug metabolism in F344 rat urine assessed as 1,4-dideoxy-1,4-imino-D-arabinitol formation by LC-MS/MS method; assay type: ADME, tissue-based
[15] = Drug metabolism in F344 rat feces assessed as 1,4-dideoxy-1,4-imino-D-arabinitol formation by LC-MS/MS method; assay type: ADME, tissue-based
Cynomolgus monkey [16] = assay: Drug excretion in cynomolgus monkey assessed as drug level found during cage washing at 3 mg/kg, iv administered as single dose after 0 to 48 hrs by scintillation counting method; assay type: ADME, organism-based, Macaca fascicularis; set-up: dose 3 mg/kg, route intravenous; details: in vivo
Outline: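 Fasted cynomolgus monkeys (n = 4) received [14C]-labelled drug at 3 mg/kg, iv via saphenous vein (191 µCi/kg) or orally by stomach catheter (156.5 µCi/kg). Urine, feces and water cage-wash were collected to 336 h. Samples were counted by liquid scintillation; feces were homogenized in 4-fold water. Results are % of dose, mean ± S.D.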

Cynomolgus monkey [17] = assay: Total drug excretion in cynomolgus monkey at 3 mg/kg, iv administered as single dose after 0 to 48 hrs by scintillation counting method; assay type: ADME, organism-based, Macaca fascicularis; set-up: dose 3 mg/kg, route intravenous; details: in vivo
Outline: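 Fasted male cynomolgus monkeys (n = 4) were dosed with 14C-labelled drug at 3 mg/kg, iv via saphenous vein (191 µCi/kg) or orally by stomach catheter (156.5 µCi/kg). Urine, feces and cage-wash water were collected to 336 h. Radioactivity was measured by liquid scintillation counting, with feces homogenized in water, and expressed as % of dose.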

half-life [1] [h]	Cmax [2] [ng/mL]	Cmax [3] [ng/mL]	IC50 (Alpha amylase) [nM]	AUC(0-inf) [4] [ng·h/mL]	clearance [5] [mL/min/kg]	Vd [6] [L/kg]	Vd [7] [L/kg]	Vd [8] [L/kg]	AUC(0-inf) [9] [ng·h/mL]	AUC(0-t) [10] [ng·h/mL]	half-life [11] [h]	Drug excretion (Rattus norvegicus) [%]	Drug excretion [12] [%]	Drug excretion [13] [%]	Drug metabolism [14]	Drug metabolism [15]	Drug excretion (Cynomolgus monkey [16]) [%]	Drug excretion (Cynomolgus monkey [17]) [%]	SMILES
25.1	15.3	16.2	450	2010	3.44	0.237	0.271	0.262	1080	52	4.16								C[C@H]1O[C@@H](O[C@H]2[C@H](O)[C@@H](O)[C@@H](O[C@H]3[C@H](O)CN[C@@H]3CO)O[C@@H]2CO)[C@H](O)[C@@H](O)[C@@H]1O
												86.96	0.37	80.13	metabolite_detected	metabolite_detected	13.7	94.29	C[C@H]1O[C@@H](O[C@H]2[C@H](O)[C@@H](O)[C@@H](O[14C@H]3[14C@H](O)[14CH2]N[14C@@H]3[14CH2]O)O[C@@H]2CO)[C@H](O)[C@@H](O)[C@@H]1O

Source: ChEMBL document CHEMBL3526127, “Absorption, elimination, and metabolism of CS-1036, a novel α-amylase inhibitor in rats and monkeys, and the relationship between gastrointestinal distribution and suppression of glucose absorption” (Drug Metab Dispos, 2013)
